Tests used:
Format in all cases: functional
Rattus norvegicus = organism: Rattus norvegicus; assay: Tested for efficacy of compound in experimental vaginal candidosis (rat) after tropical treatment at dosage of 9x 1% drug concentration
How it was run: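 Hormonally conditioned female Wistar rats (~150 g; 10 per group) were infected intravaginally with 3.5×10^4 CFU C. albicans no. 124. Intravaginal gel (0.2 mL) started 2 h post-inoculation and was applied twice daily for 4 days, giving nine applications. Vaginal swabs taken one day after the last treatment were cultured on streptomycin Sabouraud agar at 37 °C for 48 h. Cure meant no reisolation.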

Candida albicans [1] = assay: Tested for minimum subinhibitory concentration against Candida albicans 26 (Candida albicans) at pH 6.5.
How it was run: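 Malt extract broth microdilution, initial pH 6.5, inoculum 1×10^3 CFU per 0.2 mL well. Compound diluted from 0.08% stock (5% DMSO/0.2% Tween 80) to final 0.05–100 μg/mL. Macroscopic reading after 48 h, 30 °C. MSIC = lowest concentration giving visible growth inhibition in at least two of three triplicates. Vehicle-only negative controls.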

Candida albicans [2] = assay: Tested for minimum inhibitory concentration against Candida albicans 3 (Candida albicans) at pH 6.5.
How it was run: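 Broth microdilution in malt extract broth, initial pH 6.5, 1×10^3 CFU per 0.2 mL well, from liquid-nitrogen-stored Sabouraud cultures. Compound from 0.08% stock in 5% DMSO/0.2% Tween 80, final 0.05–100 μg/mL. Visual reading after 48 h at 30 °C. MIC = lowest concentration with no detectable growth. Vehicle-only negative controls.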

CC[C@@H](C)[C@H]1C(=O)NCC(=O)N(C)[C@@H](C(C)C)C(=O)N[C@@H](Cc2ccc(OC)cc2)C(=O)O[C@H](C)C(=O)N2CCCC[C@H]2C(=O)N(C)[C@@H](C(C)C)C(=O)N[C@@H](C(C)C)C(=O)N(C)[C@@H](CC(=O)O)C(=O)N(C)[C@@H]([C@@H](C)CC)C(=O)N1C
Efficacy (Rattus norvegicus): 100%
MSIC (Candida albicans [1]): 6.25 µg/mL
MIC (Candida albicans [2]): > 100 µg/mL

Reference: ChEMBL document CHEMBL1127799, “Derivatives of a novel cyclopeptolide. 1. Synthesis, antifungal activity, and structure-activity relationships” (1994)
